# Published values pooled from the literature.
# Protocols differ between the studies behind these lines.
# Target: B2 bradykinin receptor (BDKRB2, Homo sapiens, UniProt P30411)
# Sequence (P30411 1-391, as in one of the studies): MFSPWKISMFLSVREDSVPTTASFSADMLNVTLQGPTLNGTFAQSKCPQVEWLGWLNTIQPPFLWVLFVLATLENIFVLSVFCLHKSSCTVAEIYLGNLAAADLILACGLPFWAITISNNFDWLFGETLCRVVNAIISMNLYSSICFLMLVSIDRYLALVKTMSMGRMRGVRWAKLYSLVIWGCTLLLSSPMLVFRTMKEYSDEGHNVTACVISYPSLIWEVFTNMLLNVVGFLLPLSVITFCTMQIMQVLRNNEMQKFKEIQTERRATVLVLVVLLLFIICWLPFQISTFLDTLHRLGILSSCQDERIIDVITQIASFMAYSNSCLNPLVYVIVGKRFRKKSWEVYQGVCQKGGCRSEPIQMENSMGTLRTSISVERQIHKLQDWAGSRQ
SMILES,effect on,method,tested at,inhibition [%]
CCN(CC)CCCC[C@H](NC(=O)[C@H](CC(C)C)NC(=O)[C@H](C)NC(=O)[C@H](Cc1ccccc1)NC(=O)c1ccc(C(C)(C)C)cc1)C(=O)N[C@@H](CO)C(=O)OC,ligand displacement,radioligand,10 µM,-7
CC(C)N1CCC[C@H]1CNC(=O)c1cn(C2CCCC2)c(=O)c2c1c1ccccc1n2C,ligand displacement,radioligand,10 µM,11
COCc1c(-c2cc3cc(C)cc(OC)c3s2)c2c(N)ncnn2c1CN1CCNC(=O)C1,ligand displacement,radioligand,10 µM,3
CN(CCN1CCC(OC(=O)Nc2ccccc2-c2ccccc2)CC1)C(=O)c1ccc(CN2CCC(C(N)=O)CC2)cc1,ligand displacement,radioligand,1 µM,-6
c1ccc(C(NCCNC(c2ccccc2)c2ccccc2)c2ccccc2)cc1,cell-free assay,,10 µM,17
COc1ccc(S(=O)(=O)N2CCCCC2)cc1C,ligand displacement,radioligand,10 µM,< 30
C[C@H](C(=O)N[C@H]1COc2ccccc2[C@@H]1S(C)(=O)=O)c1ccc(F)cc1,cell-free assay,,10 µM,8
O=C(Nc1cccnn1)N1CCN([C@@H]2CCOc3cc(C(F)(F)F)ccc32)CC1,cell-free assay,,20 µM,10
